Article PMC12023741 (RSC Advances, 2025)

What was measured:
MCF-7 cell line = assay: MTT assay, MCF-7; type: cell-based; details: for antitumor effect (in words): MCF-7, MTT assay, compared to DOX
HCT-116 cell line = assay: MTT assay, HCT-116; type: cell-based; details: for antitumor effect (in words): HCT-116, MTT assay, compared to DOX
HepG2 cell line = assay: MTT assay, HepG2; type: cell-based; details: for antitumor effect (in words): HepG2, MTT assay, compared to DOX
[1] = DPPH free radical scavenging; type: biochemical; details: read-out: DPPH scavenging activity IC50; stable DPPH radical; mean ± SE, n = 3
Outline: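 Radical-scavenging capacity of the test compounds toward DPPH was measured by a modified Zheleva-Dimitrova procedure. Scavenging activity was recorded and IC50 values were derived from it. Data are mean ± SE, n = 3.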

[2] = test system: WI-38 normal cells (human lung fibroblast); assay: MTT assay, WI-38 normal cells; type: cell-based

Structure (SMILES) | IC50 [1] [µM] | IC50 (MCF-7 cell line; Homo sapiens, MCF7) [µM] | IC50 (HCT-116 cell line; Homo sapiens, HCT-116) [µM] | IC50 (HepG2 cell line; Homo sapiens, HepG2) [µM] | antitumor effect (in words) (MCF-7 cell line) | antitumor effect (in words) (HCT-116 cell line) | antitumor effect (in words) (HepG2 cell line) | cytotoxic effect on normal cells (in words) [2]
CN(C)c1ccc(/C=C/C(=O)c2ccc(/N=N\C3C(=O)N(c4ccccc4)N=C3N)cc2)cc1 (stereo not drawn) [Compound 3e, 5-Amino-4-((Z)-(4-((E)-3-(4-(dimethylamino)phenyl)acryloyl)phenyl)diazenyl)-2-phenyl-2,4-dihydro-3H-pyrazol-3-one] | 32.79 ± 0.21 |  |  |  | moderate effect | moderate effect | moderate effect | 
NC1=NN(c2ccccc2)C(=O)C1/N=N/c1ccc(C(=O)/C=C/C=C/c2ccccc2)cc1 (stereo not drawn) [Compound 3g, 5-Amino-2-phenyl-4-((E)-(4-((2E,4E)-5-phenylpenta-2,4-dienoyl)phenyl)diazenyl)-2,4-dihydro-3H-pyrazol-3-one] | 73.63 ± 0.39 |  |  |  | weak effect | weak effect | weak effect | 
NC1=NN(c2ccccc2)C(=O)C1/N=N/c1ccc(C(=O)/C=C/c2ccc(O)cc2)cc1 (stereo not drawn) [Compound 3c, 5-Amino-4-((E)-(4-((E)-3-(4-hydroxyphenyl)acryloyl)phenyl)diazenyl)-2-phenyl-2,4-dihydro-3H-pyrazol-3-one] | 94.18 ± 0.45 |  |  |  | weak effect | weak effect | weak effect | 
NC1=NN(c2ccccc2)C(=O)C1/N=N/c1ccc(C(=O)/C=C/c2ccccc2O)cc1 (stereo not drawn) [Compound 3d, 5-Amino-4-((E)-(4-((E)-3-(2-hydroxyphenyl)acryloyl)phenyl)diazenyl)-2-phenyl-2,4-dihydro-3H-pyrazol-3-one] | 48.59 ± 0.28 |  |  |  | moderate effect | moderate effect | moderate effect | 

Now those with a lower IC50 [1], led by results:

IC50 [1] [µM] | IC50 (MCF-7 cell line; Homo sapiens, MCF7) [µM] | IC50 (HCT-116 cell line; Homo sapiens, HCT-116) [µM] | IC50 (HepG2 cell line; Homo sapiens, HepG2) [µM] | Structure (SMILES) | antitumor effect (in words) (MCF-7 cell line) | antitumor effect (in words) (HCT-116 cell line) | antitumor effect (in words) (HepG2 cell line) | cytotoxic effect on normal cells (in words) [2]
27.25 ± 0.19 |  |  |  | NC1=NN(c2ccccc2)C(=O)C1/N=N/c1ccc(C(=O)C=Cc2ccco2)cc1 (stereo not drawn) [Compound 3f, (E)-3-Amino-4-((4-(3-(furan-2-yl)acryloyl)phenyl)diazenyl)-1-phenyl-1H-pyrazol-5(4H)-one] | impressive antitumor effects | impressive antitumor effects | impressive antitumor effects | 
16.81 ± 0.1 |  |  |  | O=C1O[C@H]([C@@H](O)CO)C(O)=C1O [L-ascorbic acid, reference compound] |  |  |  | 
21.4 ± 0.17 |  |  |  | NC1=NN(c2ccccc2)C(=O)C1/N=N/c1ccc(C(=O)C=Cc2ccccc2)cc1 (stereo not drawn) [Compound 3a, 5-Amino-4-((E)-(4-cinnamoylphenyl)diazenyl)-2-phenyl-2,4-dihydro-3H-pyrazol-3-one] | impressive antitumor effects | impressive antitumor effects | impressive antitumor effects | 
19.95 ± 0.14 | 3.92 ± 0.2 | 6.34 ± 0.5 | 5.03 ± 0.4 | COc1cc(/C=C/C(=O)c2ccc(/N=N/C3C(=O)N(c4ccccc4)N=C3N)cc2)ccc1O (stereo not drawn) [Compound 3b, 5-Amino-4-((E)-(4-((E)-3-(4-hydroxy-3-methoxyphenyl)acryloyl)phenyl)diazenyl)-2-phenyl-2,4-dihydro-3H-pyrazol-3-one] |  |  |  | safe toxic profile on normal cells
